Converted amounts (≈) assume the structure as drawn. The source made the active and inactive calls. The calls are words filed in the database; no cut-off is given here.
What was measured:
Pseudomonas aeruginosa [1] = experiment: Antibacterial activity against Pseudomonas aeruginosa isolate 100036 after 18 to 24 hrs by microbroth dilution assay; assay type: functional
In short: (§1)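 Checkerboard in MHB: antibiotic 2-fold diluted along one axis, test agent 2-fold diluted along the other. Overnight culture standardized to 0.5 McFarland in saline, diluted 1:50 in MHB, added to wells, incubated 37 °C for 18 h. MIC is the lowest concentration with no growth. FIC = MIC in combination / MIC alone; FIC index = sum of both FICs.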

[2] = system: Pseudomonas aeruginosa PAO1; experiment: Inhibition of RND efflux pump in Pseudomonas aeruginosa PAO1 assessed as potentiation of minocycline-induced antibacterial activity by measuring minocycline MIC at 8 ug/ml after 18 to 24 hrs by microbroth dilution assay (reference value: 8 ug/ml)
In short: (§2)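 Absolute minocycline MIC taken from checkerboard broth dilution with a fixed 8 μg/mL adjuvant. Inoculum was a 0.5 McFarland saline suspension diluted 1:50 in MHB, incubated 37 °C for 18 h. MIC is the lowest concentration with no growth.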

Pseudomonas aeruginosa [3] = experiment: Antibacterial activity against Pseudomonas aeruginosa PAO1 after 18 to 24 hrs by microbroth dilution assay; assay type: functional; in short: as §1
[4] = system: Pseudomonas aeruginosa PAO1; experiment: Inhibition of RND efflux pump in Pseudomonas aeruginosa PAO1 assessed as potentiation of tigecycline-induced antibacterial activity by measuring fold reduction in tigecycline MIC at 8 ug/ml after 18 to 24 hrs by microbroth dilution assay relative to tigecycline alone
In short: (§3)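 Checkerboard broth microdilution: antibiotic 2-fold diluted along one axis, adjuvant 2-fold diluted along the other. Overnight culture standardized to 0.5 McFarland in saline, diluted 1:50 in MHB, added to wells, 37 °C for 18 h. MIC is the lowest concentration with no growth. FIC = MIC in combination / MIC alone; FICI = sum of the two FICs; FICI ≤0.5 is synergy.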

Pseudomonas aeruginosa [5] = experiment: Inhibition of RND efflux pump in Pseudomonas aeruginosa isolate 100036 assessed as potentiation of minocycline-induced antibacterial activity at 8 ug/ml after 18 to 24 hrs by checker board assay; in short: as §1
Pseudomonas aeruginosa [6] = experiment: Inhibition of RND efflux pump in Pseudomonas aeruginosa isolate 100036 assessed as potentiation of minocycline-induced antibacterial activity by measuring minocycline MIC at 8 ug/ml after 18 to 24 hrs by microbroth dilution assay (reference value: 64 ug/ml); in short: as §3
Pseudomonas aeruginosa [7] = experiment: Inhibition of RND efflux pump in Pseudomonas aeruginosa isolate 101885 assessed as potentiation of minocycline-induced antibacterial activity at 8 ug/ml after 18 to 24 hrs by checker board assay; in short: as §1
Pseudomonas aeruginosa [8] = experiment: Antibacterial activity against Pseudomonas aeruginosa isolate P259-96918 after 18 to 24 hrs by microbroth dilution assay; assay type: functional; in short: as §1
Pseudomonas aeruginosa [9] = experiment: Antibacterial activity against Pseudomonas aeruginosa isolate P260-97103 after 18 to 24 hrs by microbroth dilution assay; assay type: functional; in short: as §1
Pseudomonas aeruginosa [10] = experiment: Antibacterial activity against Pseudomonas aeruginosa isolate P264-104354 after 18 to 24 hrs by microbroth dilution assay; assay type: functional; in short: as §1
Pseudomonas aeruginosa [11] = experiment: Antibacterial activity against colistin-resistant Pseudomonas aeruginosa isolate 91433 after 18 to 24 hrs by microbroth dilution assay; assay type: functional; in short: as §3
Pseudomonas aeruginosa [12] = experiment: Antibacterial activity against colistin-resistant Pseudomonas aeruginosa isolate 101243 after 18 to 24 hrs by microbroth dilution assay; assay type: functional; in short: as §3
Pseudomonas aeruginosa [13] = experiment: Inhibition of RND efflux pump in colistin-resistant Pseudomonas aeruginosa isolate 101243 assessed as potentiation of minocycline-induced antibacterial activity at 8 ug/ml after 18 to 24 hrs by checker board assay; in short: as §3
Pseudomonas aeruginosa [14] = experiment: Inhibition of RND efflux pump in Pseudomonas aeruginosa isolate 100036 assessed as potentiation of minocycline-induced antibacterial activity by measuring fold reduction in minocycline MIC at 8 ug/ml after 18 to 24 hrs by microbroth dilution assay; in short: as §3
Pseudomonas aeruginosa [15] = experiment: Inhibition of RND efflux pump in Pseudomonas aeruginosa isolate 101885 assessed as potentiation of minocycline-induced antibacterial activity by measuring fold reduction in minocycline MIC at 8 ug/ml after 18 to 24 hrs by microbroth dilution assay; in short: as §3
Pseudomonas aeruginosa [16] = experiment: Inhibition of RND efflux pump in Pseudomonas aeruginosa isolate P262-101856 assessed as potentiation of minocycline-induced antibacterial activity by measuring fold reduction in minocycline MIC at 8 ug/ml after 18 to 24 hrs by microbroth dilution assay; in short: as §3
Pseudomonas aeruginosa [17] = experiment: Inhibition of RND efflux pump in Pseudomonas aeruginosa isolate P262-104354 assessed as potentiation of minocycline-induced antibacterial activity by measuring fold reduction in minocycline MIC at 8 ug/ml after 18 to 24 hrs by microbroth dilution assay; in short: as §3
Pseudomonas aeruginosa [18] = experiment: Inhibition of RND efflux pump in colistin-resistant Pseudomonas aeruginosa isolate 101243 assessed as potentiation of minocycline-induced antibacterial activity by measuring fold reduction in minocycline MIC at 8 ug/ml after 18 to 24 hrs by microbroth dilution assay; in short: as §3
Klebsiella pneumoniae [19] = experiment: Inhibition of RND efflux pump in Klebsiella pneumoniae isolate 116381 assessed as potentiation of minocycline-induced antibacterial activity by measuring minocycline MIC at 8 ug/ml after 18 to 24 hrs by microbroth dilution assay (reference value: 128 ug/ml); in short: as §2
Enterobacter cloacae = experiment: Inhibition of RND efflux pump in Enterobacter cloacae isolate 117029 assessed as potentiation of minocycline-induced antibacterial activity by measuring minocycline MIC at 8 ug/ml after 18 to 24 hrs by microbroth dilution assay (reference value: 128 to 256 ug/ml); in short: as §2
Klebsiella pneumoniae [20] = experiment: Inhibition of RND efflux pump in Klebsiella pneumoniae isolate 116381 assessed as potentiation of minocycline-induced antibacterial activity at 8 ug/ml after 18 to 24 hrs by microbroth dilution assay; in short: as §1
Pseudomonas aeruginosa [21] = experiment: Induction of outer membrane permeabilization in Pseudomonas aeruginosa PAO1 assessed as increase in NPN uptake up to 100 secs by fluorescence assay; assay type: functional
In short: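 Outer membrane permeabilization in PAO1 cells, read as accumulation of 1-N-phenylnaphthylamine (NPN) by fluorescence over a range of compound concentrations. Triton X-100 (1%) and EDTA (10 mM) served as positive controls.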

[22] = system: Pseudomonas aeruginosa PAO1; experiment: Inhibition of RND efflux pump in Pseudomonas aeruginosa PAO1 assessed as potentiation of novobiocin-induced antibacterial activity […] by microbroth dilution assay
[23] = system: Pseudomonas aeruginosa PAO1; experiment: Inhibition of RND efflux pump in Pseudomonas aeruginosa PAO1 assessed as potentiation of erythromycin-induced antibacterial activity […] by microbroth dilution assay
Pseudomonas aeruginosa [24] = experiment: Potentiation of rifampicin-induced antibacterial activity against Pseudomonas aeruginosa PAO1 […] by microbroth dilution assay; assay type: functional
Pseudomonas aeruginosa [25] = experiment: Reduction in flagellum-dependant motility in Pseudomonas aeruginosa PAO1 at sub MIC after 20 hrs in presence of minocycline by swimming motility test; assay type: functional
Pseudomonas aeruginosa [26] = experiment: Potentiation of minocycline-induced antibacterial activity against mexAB-oprM deficient Pseudomonas aeruginosa PAO200 after 18 to 24 hrs by microbroth dilution assay; assay type: functional
[27] = system: Pseudomonas aeruginosa PAO1; experiment: Inhibition of RND efflux pump in Pseudomonas aeruginosa PAO1 assessed as potentiation of tobramycin-induced antibacterial activity after 18 to 24 hrs by checker board assay; in short: as §1

| SMILES | MIC (Pseudomonas aeruginosa [1]) [µg/mL] | MIC [2] [µg/mL] | MIC (Pseudomonas aeruginosa [3]) [µg/mL] | fold change (FC) [4] | fractional inhibitory concentration index (FICI) (Pseudomonas aeruginosa [5]) | MIC (Pseudomonas aeruginosa [6]) [µg/mL] | fractional inhibitory concentration index (FICI) (Pseudomonas aeruginosa [7]) | MIC (Pseudomonas aeruginosa [8]) [µg/mL] | MIC (Pseudomonas aeruginosa [9]) [µg/mL] | MIC (Pseudomonas aeruginosa [10]) [µg/mL] | MIC (Pseudomonas aeruginosa [11]) [µg/mL] | MIC (Pseudomonas aeruginosa [12]) [µg/mL] | fractional inhibitory concentration index (FICI) (Pseudomonas aeruginosa [13]) | fold change (FC) (Pseudomonas aeruginosa [14]) | fold change (FC) (Pseudomonas aeruginosa [15]) | fold change (FC) (Pseudomonas aeruginosa [16]) | fold change (FC) (Pseudomonas aeruginosa [17]) | fold change (FC) (Pseudomonas aeruginosa [18]) | MIC (Klebsiella pneumoniae [19]) [µg/mL] | MIC (Enterobacter cloacae) [µg/mL] | other results |
| --- | --- | --- | --- | --- | --- | --- | --- | --- | --- | --- | --- | --- | --- | --- | --- | --- | --- | --- | --- | --- | --- |
| NC[C@H]1C[C@H](C(=O)N[C@H](CCc2ccccc2)C(=O)Nc2ccc3ccccc3c2)N(CCCCCCCCCCCCO[C@@H]2[C@@H](O[C@H]3O[C@H](CO)[C@@H](O)[C@H](N)[C@H]3O)[C@H](N)C[C@H](N)[C@H]2O[C@H]2O[C@H](CN)[C@@H](O)C[C@H]2N)C1 | 32 (≈ 30.1 µM) | 0.12 | 32 (≈ 30.1 µM) | 8 to 64 | 0.06 | < 0.25 | 0.13 | 64 (≈ 60.1 µM) | 4 (≈ 3.76 µM) | 8 (≈ 7.52 µM) | 8 (≈ 7.52 µM) | 16 (≈ 15 µM) | 0.19 | 8 to 256 | 8 to 256 | 8 to 256 | 8 to 256 | 8 to 256 | 4 | 1 | fractional inhibitory concentration index (FICI) (Klebsiella pneumoniae [20]): 0.03 to 0.16; Activity (Pseudomonas aeruginosa [21]): Dose-dependent effect; fractional inhibitory concentration index (FICI) [22]: < 0.1; fractional inhibitory concentration index (FICI) [23]: < 0.2; fractional inhibitory concentration index (FICI) (Pseudomonas aeruginosa [24]): <0.05; Activity (Pseudomonas aeruginosa [25]): Active; Activity (Pseudomonas aeruginosa [26]): inactive; fractional inhibitory concentration index (FICI) [27]: > 1.5 |
| Cl.Cl.Cl.Cl.Cl.Cl.NC[C@H]1O[C@H](O[C@H]2[C@H](OCCCCCCCCCCCCN3CC[C@@H](c4ccc(F)cc4)[C@H](COc4ccc5c(c4)OCO5)C3)[C@@H](O[C@H]3O[C@H](CO)[C@@H](O)[C@H](N)[C@H]3O)[C@H](N)C[C@@H]2N)[C@H](N)C[C@@H]1O | 64 | 0.25 | 32 | 8 to 64 | 0.05 | < 0.25 | 0.13 | > 512 | 8 | 64 | 32 | 32 | 0.38 | 8 to 256 | 8 to 256 | 8 to 256 | 8 to 256 | 8 to 256 | 32 | 4 | fractional inhibitory concentration index (FICI) (Klebsiella pneumoniae [20]): 0.25 to 0.38; Activity (Pseudomonas aeruginosa [21]): Dose-dependent effect; fractional inhibitory concentration index (FICI) [22]: < 0.1; fractional inhibitory concentration index (FICI) [23]: < 0.2; fractional inhibitory concentration index (FICI) (Pseudomonas aeruginosa [24]): <0.05; Activity (Pseudomonas aeruginosa [25]): Active; Activity (Pseudomonas aeruginosa [26]): inactive; fractional inhibitory concentration index (FICI) [27]: > 1.5 |
| Cl.Cl.Cl.Cl.Cl.Cl.Cl.NC[C@H]1O[C@H](O[C@H]2[C@H](OCCCCCCCCCCCCN3CCN(Cc4cccc5ccccc45)CC3)[C@@H](O[C@H]3O[C@H](CO)[C@@H](O)[C@H](N)[C@H]3O)[C@H](N)C[C@@H]2N)[C@H](N)C[C@@H]1O | 256 | 0.5 | 64 | 8 to 64 | 0.02 | 0.5 | 0.05 | > 1020 | 2 | 128 | 32 | 64 | 0.28 | 8 to 256 | 8 to 256 | 8 to 256 | 8 to 256 | 8 to 256 | 16 | 8 | fractional inhibitory concentration index (FICI) (Klebsiella pneumoniae [20]): 0.13 to 0.38; Activity (Pseudomonas aeruginosa [21]): Dose-dependent effect; fractional inhibitory concentration index (FICI) [22]: < 0.1; fractional inhibitory concentration index (FICI) [23]: < 0.2; fractional inhibitory concentration index (FICI) (Pseudomonas aeruginosa [24]): <0.05; Activity (Pseudomonas aeruginosa [25]): Active; Activity (Pseudomonas aeruginosa [26]): inactive; fractional inhibitory concentration index (FICI) [27]: > 1.5 |

Source: ChEMBL document CHEMBL4017460, “A Tobramycin Vector Enhances Synergy and Efficacy of Efflux Pump Inhibitors against Multidrug-Resistant Gram-Negative Bacteria” (J Med Chem, 2017)
